Test results from ChEMBL document CHEMBL1255234, “daptomycin activity against Staphylococcus aureus following vancomycin exposure in an in vitro pharmacodynamic model with simulated endocardial vegetations” (Antimicrob Agents Chemother, 2008).
Converted amounts (≈) assume the structure as drawn.

Key:
Staphylococcus aureus [1] = experiment: Cmax in methicillin-resistant Staphylococcus aureus 36132 at 1 g administered every 12 hrs for 4 days in in vitro pharmacokinetic-pharmacodynamic model with simulated endocardial vegetations; type: ADME, organism-based; parameters: dose 1 g; details: in vivo
Procedure, shortened: (§1)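 Duplicate samples taken from the model injection port over 0–192 h and stored at −70°C. Daptomycin assayed by Micrococcus luteus ATCC 9341 disk microbioassay (standards 2.5–150 mg/liter; detection limit 2.5 mg/liter). Vancomycin assayed by fluorescence polarization immunoassay (detection limit 2 mg/liter). Cmax and half-life derived by the trapezoidal method.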

Staphylococcus aureus [2] = experiment: Half life in methicillin-susceptible Staphylococcus aureus 616 at 1 g administered every 12 hrs for 4 days in in vitro pharmacokinetic-pharmacodynamic model with simulated endocardial vegetations; type: ADME, organism-based; details: in vivo; procedure, shortened: as §1
Staphylococcus aureus [3] = experiment: Cmax in methicillin-susceptible Staphylococcus aureus 616 at 1 g administered every 12 hrs for 4 days in in vitro pharmacokinetic-pharmacodynamic model with simulated endocardial vegetations; type: ADME, organism-based; parameters: dose 1 g; details: in vivo; procedure, shortened: as §1
Staphylococcus aureus [4] = experiment: Half life in methicillin-resistant Staphylococcus aureus WB2 at 1 g administered every 12 hrs for 4 days in in vitro pharmacokinetic-pharmacodynamic model with simulated endocardial vegetations; type: ADME, organism-based; details: in vivo; procedure, shortened: as §1
Staphylococcus aureus [5] = experiment: Cmax in methicillin-resistant Staphylococcus aureus WB2 at 1 g administered every 12 hrs for 4 days in in vitro pharmacokinetic-pharmacodynamic model with simulated endocardial vegetations; type: ADME, organism-based; parameters: dose 1 g; details: in vivo; procedure, shortened: as §1
Staphylococcus aureus [6] = experiment: Half life in methicillin-resistant Staphylococcus aureus 675 at 1 g administered every 12 hrs for 4 days in in vitro pharmacokinetic-pharmacodynamic model with simulated endocardial vegetations; type: ADME, organism-based; details: in vivo; procedure, shortened: as §1
Staphylococcus aureus [7] = experiment: Half life in methicillin-resistant Staphylococcus aureus 36132 at 1 g administered every 12 hrs for 4 days in in vitro pharmacokinetic-pharmacodynamic model with simulated endocardial vegetations; type: ADME, organism-based; details: in vivo; procedure, shortened: as §1
Staphylococcus aureus [8] = experiment: Half life in methicillin-resistant Staphylococcus aureus WB1 at 1 g administered every 12 hrs for 4 days in in vitro pharmacokinetic-pharmacodynamic model with simulated endocardial vegetations; type: ADME, organism-based; details: in vivo; procedure, shortened: as §1
Staphylococcus aureus [9] = experiment: Cmax in methicillin-resistant Staphylococcus aureus WB1 at 1 g administered every 12 hrs for 4 days in in vitro pharmacokinetic-pharmacodynamic model with simulated endocardial vegetations; type: ADME, organism-based; parameters: dose 1 g; details: in vivo; procedure, shortened: as §1
Staphylococcus aureus [10] = experiment: Cmax in methicillin-resistant Staphylococcus aureus 675 at 1 g administered every 12 hrs for 4 days in in vitro pharmacokinetic-pharmacodynamic model with simulated endocardial vegetations; type: ADME, organism-based; parameters: dose 1 g; details: in vivo; procedure, shortened: as §1
Staphylococcus aureus [11] = experiment: Half life in methicillin-resistant Staphylococcus aureus 36132 at 6 mg/kg administered daily for 4 days pretreated with 1 g vancomycin administered every 12 hrs for 4 days in in vitro pharmacokinetic-pharmacodynamic model with simulated endocardial vegetations; type: ADME, organism-based; parameters: dose 6 mg/kg; details: in vivo, 96 h; procedure, shortened: as §1
Staphylococcus aureus [12] = experiment: Antimicrobial activity against methicillin-resistant Staphylococcus aureus WB2
Staphylococcus aureus [13] = experiment: Half life in methicillin-susceptible Staphylococcus aureus 616 at 10 mg/kg administered daily for 4 days pretreated with 1 g vancomycin administered every 12 hrs for 4 days in in vitro pharmacokinetic-pharmacodynamic model with simulated endocardial vegetations; type: ADME, organism-based; parameters: dose 10 mg/kg; details: in vivo, 96 h; procedure, shortened: as §1
Staphylococcus aureus [14] = experiment: Antimicrobial activity against methicillin-susceptible Staphylococcus aureus 616 at 6 mg/kg administered daily for 8 days in in vitro pharmacokinetic-pharmacodynamic model with simulated endocardial vegetations; type: functional
Procedure, shortened: (§2)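 S. aureus SEVs (≈10^9 CFU/g inoculum in human cryoprecipitate plus platelets) suspended in a 250-ml one-compartment model at 37°C. Fresh medium pumped to simulate drug half-lives; drug given as boluses over 8 days; duplicate models. Two SEVs removed per model at each time point (0–192 h), homogenized, plated on TSA 35°C 24 h. Log10 CFU/g reduction read from time-kill curves; detection limit 2.0 log10 CFU/g.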

Staphylococcus aureus [15] = experiment: Antimicrobial activity against methicillin-susceptible Staphylococcus aureus at 6 mg/kg administered daily for 4 days after 4 days of growth without antibiotic in in vitro pharmacokinetic-pharmacodynamic model with simulated endocardial vegetations
Staphylococcus aureus [16] = experiment: Antimicrobial activity against methicillin-susceptible Staphylococcus aureus 616; type: functional
Procedure, shortened: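 MIC by broth microdilution in SMHB or by Etest, following CLSI guidelines. MBC defined as 99.9% killing of the starting inoculum, from 5 μl of the MIC well and all other growth-inhibited wells plated onto agar.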

Staphylococcus aureus [17] = experiment: Half life in methicillin-resistant Staphylococcus aureus WB1 at 6 mg/kg administered daily for 4 days pretreated with 1 g vancomycin administered every 12 hrs for 4 days in in vitro pharmacokinetic-pharmacodynamic model with simulated endocardial vegetations; type: ADME, organism-based; parameters: dose 6 mg/kg; details: in vivo, 96 h; procedure, shortened: as §1
Staphylococcus aureus [18] = experiment: microbe, parasite or virus in culture; details: 36132
Staphylococcus aureus [19] = experiment: Half life in methicillin-susceptible Staphylococcus aureus 616 at 6 mg/kg administered daily for 4 days pretreated with 1 g vancomycin administered every 12 hrs for 4 days in in vitro pharmacokinetic-pharmacodynamic model with simulated endocardial vegetations; type: ADME, organism-based; parameters: dose 6 mg/kg; details: in vivo, 96 h; procedure, shortened: as §1
Staphylococcus aureus [20] = experiment: Cmax in methicillin-susceptible Staphylococcus aureus 616 at 10 mg/kg administered daily for 4 days pretreated with 1 g vancomycin administered every 12 hrs for 4 days in in vitro pharmacokinetic-pharmacodynamic model with simulated endocardial vegetations; type: ADME, organism-based; parameters: dose 10 mg/kg; details: in vivo, 96 h; procedure, shortened: as §1
Staphylococcus aureus [21] = experiment: Antimicrobial activity against methicillin-susceptible Staphylococcus aureus 616 at 6 mg/kg administered daily for 8 days pretreated with 1 g vancomycin administered every 12 hrs for 4 days in in vitro pharmacokinetic-pharmacodynamic model with simulated endocardial vegetations; type: functional; procedure, shortened: as §2
Staphylococcus aureus [22] = experiment: Half life in methicillin-resistant Staphylococcus aureus 675 at 6 mg/kg administered daily for 4 days pretreated with 1 g vancomycin administered every 12 hrs for 4 days in in vitro pharmacokinetic-pharmacodynamic model with simulated endocardial vegetations; type: ADME, organism-based; parameters: dose 6 mg/kg; details: in vivo, 96 h; procedure, shortened: as §1
Staphylococcus aureus [23] = experiment: Cmax in methicillin-resistant Staphylococcus aureus 675 at 6 mg/kg administered daily for 4 days pretreated with 1 g vancomycin administered every 12 hrs for 4 days in in vitro pharmacokinetic-pharmacodynamic model with simulated endocardial vegetations; type: ADME, organism-based; parameters: dose 6 mg/kg; details: in vivo, 96 h; procedure, shortened: as §1
Staphylococcus aureus [24] = experiment: Cmax in methicillin-susceptible Staphylococcus aureus 616 at 6 mg/kg administered daily for 4 days pretreated with 1 g vancomycin administered every 12 hrs for 4 days in in vitro pharmacokinetic-pharmacodynamic model with simulated endocardial vegetations; type: ADME, organism-based; parameters: dose 6 mg/kg; details: in vivo, 96 h; procedure, shortened: as §1
Staphylococcus aureus [25] = experiment: Half life in methicillin-resistant Staphylococcus aureus WB2 at 6 mg/kg administered daily for 4 days pretreated with 1 g vancomycin administered every 12 hrs for 4 days in in vitro pharmacokinetic-pharmacodynamic model with simulated endocardial vegetations; type: ADME, organism-based; parameters: dose 6 mg/kg; details: in vivo, 96 h; procedure, shortened: as §1
Staphylococcus aureus [26] = experiment: Antimicrobial activity against methicillin-resistant Staphylococcus aureus WB1
Staphylococcus aureus [27] = experiment: Cmax in methicillin-resistant Staphylococcus aureus 36132 at 6 mg/kg administered daily for 4 days pretreated with 1 g vancomycin administered every 12 hrs for 4 days in in vitro pharmacokinetic-pharmacodynamic model with simulated endocardial vegetations; type: ADME, organism-based; parameters: dose 6 mg/kg; details: in vivo, 96 h; procedure, shortened: as §1
Staphylococcus aureus [28] = experiment: AUC(0-24 hrs)/MIC(broth) in methicillin-susceptible Staphylococcus aureus 616 at 1 g administered every 12 hrs for 4 days in in vitro pharmacokinetic-pharmacodynamic model with simulated endocardial vegetations; type: functional
Procedure, shortened: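 S. aureus simulated endocardial vegetations (fibrin/platelet clots, ~10^9 CFU/g) suspended in a 250-ml one-compartment model at 37°C, medium pumped to mimic half-life; vancomycin bolus every 12 h (target Cmax 30, Cmin 10 mg/liter) for 4 days. Duplicate runs. Drug levels by fluorescence polarization immunoassay; AUC0-24 by trapezoidal method, divided by broth microdilution MIC (CLSI).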

Staphylococcus aureus [29] = experiment: Antimicrobial activity against methicillin-susceptible Staphylococcus aureus 616 at 6 mg/kg administered daily for 4 days pretreated with 1 g vancomycin administered every 12 hrs for 4 days in in vitro pharmacokinetic-pharmacodynamic model with simulated endocardial vegetations; type: functional; procedure, shortened: as §2
Staphylococcus aureus [30] = experiment: Cmax in methicillin-resistant Staphylococcus aureus WB2 at 6 mg/kg administered daily for 4 days pretreated with 1 g vancomycin administered every 12 hrs for 4 days in in vitro pharmacokinetic-pharmacodynamic model with simulated endocardial vegetations; type: ADME, organism-based; parameters: dose 6 mg/kg; details: in vivo, 96 h; procedure, shortened: as §1
Staphylococcus aureus [31] = experiment: Cmax in methicillin-resistant Staphylococcus aureus WB1 at 6 mg/kg administered daily for 4 days pretreated with 1 g vancomycin administered every 12 hrs for 4 days in in vitro pharmacokinetic-pharmacodynamic model with simulated endocardial vegetations; type: ADME, organism-based; parameters: dose 6 mg/kg; details: in vivo, 96 h; procedure, shortened: as §1
Staphylococcus aureus [32] = experiment: microbe, parasite or virus in culture; details: 675
Staphylococcus aureus [33] = experiment: Antimicrobial activity against methicillin-susceptible Staphylococcus aureus 616 at 6 mg/kg administered daily for 4 days in in vitro pharmacokinetic-pharmacodynamic model with simulated endocardial vegetations; type: functional
Procedure, shortened: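 SEVs (clot of cryoprecipitate, platelets and organism) were suspended in a 250-ml, 37°C model with bolus dosing and pump clearance simulating half-lives. Daptomycin was given every 24 h (Cmax 98.6, Cmin 6.2 mg/liter) after 4 days of vancomycin 1 g q12h or no treatment. SEVs were sampled to 192 h, homogenized and plated (35°C, 24 h) for CFU/g; T99.9 was derived. Runs were done in duplicate.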

CN[C@H](CC(C)C)C(=O)N[C@H]1C(=O)N[C@@H](CC(N)=O)C(=O)N[C@H]2C(=O)N[C@H]3C(=O)N[C@H](C(=O)N[C@H](C(=O)O)c4cc(O)cc(O)c4-c4cc3ccc4O)[C@H](O)c3ccc(c(Cl)c3)Oc3cc2cc(c3O[C@@H]2O[C@H](CO)[C@@H](O)[C@H](O)[C@H]2O[C@H]2C[C@](C)(N)[C@H](O)[C@H](C)O2)Oc2ccc(cc2Cl)[C@H]1O [VANCOMYCIN]
Cmax (Staphylococcus aureus [1]): 31.4 µg/mL | t1/2 (Staphylococcus aureus [2]): 7.4 h | Cmax (Staphylococcus aureus [3]): 31.7 µg/mL | t1/2 (Staphylococcus aureus [4]): 5.3 h | Cmax (Staphylococcus aureus [5]): 33.4 µg/mL | t1/2 (Staphylococcus aureus [6]): 7.2 h | t1/2 (Staphylococcus aureus [7]): 6.9 h | t1/2 (Staphylococcus aureus [8]): 6.6 h | Cmax (Staphylococcus aureus [9]): 32.8 µg/mL | Cmax (Staphylococcus aureus [10]): 32.9 µg/mL

CCCCCCCCCC(=O)N[C@@H](Cc1c[nH]c2ccccc12)C(=O)N[C@H](CC(N)=O)C(=O)N[C@@H](CC(=O)O)C(=O)N[C@@H]1C(=O)NCC(=O)N[C@@H](CCCN)C(=O)N[C@@H](CC(=O)O)C(=O)N[C@H](C)C(=O)N[C@@H](CC(=O)O)C(=O)NCC(=O)N[C@H](CO)C(=O)N[C@@H]([C@H](C)CC(=O)O)C(=O)N[C@@H](CC(=O)c2ccccc2N)C(=O)O[C@@H]1C
t1/2 (Staphylococcus aureus [11]): 8.8 h | MIC (Staphylococcus aureus [12]): 0.25 µg/mL (≈ 0.154 µM) | t1/2 (Staphylococcus aureus [13]): 9.3 h | T99.9% (Staphylococcus aureus [14]): 4.8 h | T99.9% (Staphylococcus aureus [15]): 34.9 h | MIC (Staphylococcus aureus [16]): 0.125 µg/mL (≈ 0.0771 µM) | t1/2 (Staphylococcus aureus [17]): 7.9 h | t1/2 (Staphylococcus aureus [4]): 5.3 h | MIC (Staphylococcus aureus [18]): 0.25 µg/mL (≈ 0.154 µM) | t1/2 (Staphylococcus aureus [19]): 8.4 h | Cmax (Staphylococcus aureus [20]): 160.2 µg/mL | T99.9% (Staphylococcus aureus [21]): 6.6 h | t1/2 (Staphylococcus aureus [22]): 8 h | Cmax (Staphylococcus aureus [23]): 107.2 µg/mL | Cmax (Staphylococcus aureus [24]): 106.8 µg/mL | t1/2 (Staphylococcus aureus [25]): 7.6 h | MIC (Staphylococcus aureus [26]): 0.25 µg/mL (≈ 0.154 µM) | Cmax (Staphylococcus aureus [27]): 109.3 µg/mL | RatioAUC/MIC (Staphylococcus aureus [28]): 536.4 | T99.9% (Staphylococcus aureus [29]): 9.46 h | Cmax (Staphylococcus aureus [30]): 106.1 µg/mL | Cmax (Staphylococcus aureus [31]): 98.3 µg/mL | MIC (Staphylococcus aureus [32]): 0.25 µg/mL (≈ 0.154 µM) | T99.9% (Staphylococcus aureus [33]): 10.9 h
